Measurements gathered from unrelated publications.
Lines come from different studies, so protocols differ.
Organism: Pseudomonas aeruginosa
Observed: microbial growth

C[C@H]1[C@H](NC(=O)/C(=N\OC(C)(C)C(=O)O)c2csc(N)n2)C(=O)N1S(=O)(=O)O — MIC (broth dilution; ATCC27853): 2 µg/mL
COc1ccc2ccc(O)c(/C=N/[C@H]3CCCC[C@H]3/N=C/c3ccc(OCCN4CCCCC4)cc3O)c2c1 — MIC (broth dilution; clinical isolate): > 40 µM
CCCCCCC#Cc1cncc(-c2nnc(SCc3ccc(Cl)cc3)n2CCCN)c1 — MIC (broth dilution; DSM1128): > 64 µg/mL
CN(C)[C@@H]1C(O)=C(C(N)=O)C(=O)[C@@]2(O)C(O)=C3C(=O)c4c(O)cccc4[C@@](C)(O)[C@H]3C[C@@H]12 — MIC (broth dilution; ATCC27853): 16 µg/mL
Cc1cc(Nc2nnc(-c3n[nH]c4ccc(C)cc34)s2)cc([N+](=O)[O-])c1 — MIC (ATCC27853): 187 µg/mL
[H]/N=C(\N/C(=N/[H])NCCCCCCNC(=N)NC(=N)Nc1ccc(Cl)cc1)Nc1ccc(Cl)cc1 — MIC (PAO1): 8 µM
C[C@H]1COc2c(N3CCN(C)CC3)c(F)cc3c(=O)c(C(=O)O)cn1c23 — MIC (ATCC27853; drug-resistant strain): 1 µg/mL
CNC(C)C1CCC(N)C(OC2C(N)CC(N)C(OC3OCC(C)(O)C(NC)C3O)C2O)O1 (stereo not shown) — MIC (broth dilution; ATCC27853): 2 µg/mL
CC(C)c1ccc(/C=C2\N=C(SCC(=O)O)N(c3ccccc3)C2=O)cc1 — MIC (broth dilution; ATCC27 ATCC27853): 12 µg/mL
CC1(C)S[C@@H]2[C@H](NC(=O)[C@H](N)c3ccccc3)C(=O)N2[C@H]1C(=O)O — MIC (broth dilution; ATCC27853): 64 µg/mL
CC[C@H]1OC(=O)[C@H](C)[C@@H](O[C@H]2C[C@@](C)(OC)[C@@H](O)[C@H](C)O2)[C@H](C)[C@@H](O[C@@H]2O[C@H](C)C[C@H](N(C)C)[C@H]2O)[C@](C)(O)C[C@@H](C)CN(C)[C@H](C)[C@@H](O)[C@]1(C)O — MIC (ATCC27853): < 98 µg/mL
CCCCCCC#Cc1cncc(-c2nnc(SCc3cc([N+](=O)[O-])cc([N+](=O)[O-])c3)n2C2CCNCC2)c1 — MIC (broth dilution; DSM1128): > 64 µg/mL
CO/N=C(\C(=O)N[C@@H]1C(=O)N2C(C(=O)O)=CCS[C@H]12)c1csc(N)n1 — MIC (broth dilution; ATCC27853): 16 µg/mL
Cc1ccc2[nH]nc(-c3nnc(Nc4ccc(F)cc4)s3)c2c1 — MIC (ATCC27853): 63.9 µg/mL
COc1ccc2ccc(O)c(/C=N/[C@H]3CCCC[C@H]3/N=C/c3c(O)cccc3F)c2c1 — MIC (broth dilution): > 40 µM
Cc1ccc2[nH]nc(-c3nnc(Nc4ccc([N+](=O)[O-])cc4)s3)c2c1 — MIC (ATCC27853): 105 µg/mL
COc1ccc2ccc(O)c(/C=N/[C@H]3CCCC[C@H]3/N=C/c3ccc(-c4ccccc4)cc3O)c2c1 — MIC (broth dilution): > 40 µM
CCCCCCC#Cc1cncc(-c2nnc(SCc3ccc([N+](=O)[O-])o3)n2CCCN)c1 — MIC (broth dilution; DSM1128): > 64 µg/mL
Cc1ccc2[nH]nc(-c3nnc(Nc4ccc(Cl)c(Br)c4)s3)c2c1 — MIC (ATCC27853): 254 µg/mL
CCCCCCCCN=c1ccn(CCCCCCCCCCn2ccc(=NCCCCCCCC)cc2)cc1 — MIC (PAO1): 2 µM
CCCCCCC#Cc1cncc(-c2nnc(SCc3cc([N+](=O)[O-])cc([N+](=O)[O-])c3)n2CCOC2OC(CN)C(O)C2O)c1 (stereo not shown) — MIC (broth dilution; DSM1128): > 64 µg/mL
Cc1ccc2[nH]nc(-c3nnc(Nc4cc(Cl)cc(Br)c4)s3)c2c1 — MIC (ATCC27853): 224 µg/mL
